According to ChEMBL document CHEMBL2021854, “2-Aminopyrimidine based 4-aminoquinoline anti-plasmodial agents. Synthesis, biological activity, structure-activity relationship and mode of action studies” (Eur J Med Chem, 2012):

Tested on: Coxsackievirus B4
Assay: Antiviral activity against Coxsackie virus B4 infected in human HeLa cells assessed as inhibition of virus-induced cytopathogenicity after 4 days
Format: functional, organism-based
Conditions: Enterovirus B, 96 h
Summary of the method: (§1)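 Confluent HEL, Vero or HeLa monolayers were inoculated with 100 CCID50 of virus in the presence of varying concentrations of compound. Cytopathicity was scored when it reached completion in untreated, virus-infected control cultures.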

Row | Structure (SMILES) | EC50 [µM]
1 | Cc1nc(NCCCNc2ccnc3cc(Cl)ccc23)nc(-c2cccc([N+](=O)[O-])c2)c1C(=O)OC(C)C | > 4

Tested on: Respiratory syncytial virus
Assay: Antiviral activity against Respiratory syncytial virus infected in human HeLa cells assessed as inhibition of virus-induced cytopathogenicity after 4 days
Format: functional, organism-based
Conditions: 96 h
Summary of the method: as §1

Row | Structure (SMILES) | EC50 [µM]
2 | Cc1nc(NCCCNc2ccnc3cc(Cl)ccc23)nc(-c2cccc([N+](=O)[O-])c2)c1C(=O)OC(C)C | > 4

Tested on: Influenza A virus
Assay: Antiviral activity against Influenza A virus H1N1 infected in MDCK cells assessed as reduction visual scoring of virus-induced cytopathogenicity after 4 days
Format: functional, organism-based
Conditions: 96 h
Summary of the method: (§2)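 MDCK monolayers infected with 100 CCID50 of influenza A (H1N1 or H3N2) or influenza B, with varying compound concentrations. Cytopathicity read when untreated infected controls reached complete CPE.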

Row | Structure (SMILES) | EC50 [µM]
3 | Cc1nc(NCCCNc2ccnc3cc(Cl)ccc23)nc(-c2cccc([N+](=O)[O-])c2)c1C(=O)OC(C)C | > 0.16

Tested on: Influenza A virus
Assay: Antiviral activity against Influenza A virus H3N2 infected in MDCK cells assessed as reduction visual scoring of virus-induced cytopathogenicity after 4 days
Format: functional, organism-based
Conditions: 96 h
Summary of the method: as §2

Row | Structure (SMILES) | EC50 [µM]
4 | Cc1nc(NCCCNc2ccnc3cc(Cl)ccc23)nc(-c2cccc([N+](=O)[O-])c2)c1C(=O)OC(C)C | > 0.16

Tested on: Influenza B virus
Assay: Antiviral activity against Influenza B virus infected in MDCK cells assessed as reduction visual scoring of virus-induced cytopathogenicity after 4 days
Format: functional, organism-based
Conditions: 96 h
Summary of the method: as §2

Row | Structure (SMILES) | EC50 [µM]
5 | Cc1nc(NCCCNc2ccnc3cc(Cl)ccc23)nc(-c2cccc([N+](=O)[O-])c2)c1C(=O)OC(C)C | > 0.16

Tested on: Influenza A virus
Assay: Antiviral activity against Influenza A virus H1N1 infected in MDCK cells assessed as inhibition of virus-induced cytopathogenicity after 4 days by colorimetric formazan-based MTS assay
Format: functional, organism-based
Conditions: 96 h

Row | Structure (SMILES) | EC50 [µM]
6 | Cc1nc(NCCCNc2ccnc3cc(Cl)ccc23)nc(-c2cccc([N+](=O)[O-])c2)c1C(=O)OC(C)C | > 0.16

Tested on: Influenza A virus
Assay: Antiviral activity against Influenza A virus H3N2 infected in MDCK cells assessed as inhibition of virus-induced cytopathogenicity after 4 days by colorimetric formazan-based MTS assay
Format: functional, organism-based
Conditions: 96 h

Row | Structure (SMILES) | EC50 [µM]
7 | Cc1nc(NCCCNc2ccnc3cc(Cl)ccc23)nc(-c2cccc([N+](=O)[O-])c2)c1C(=O)OC(C)C | > 0.16

Tested on: Influenza B virus
Assay: Antiviral activity against Influenza B virus infected in MDCK cells assessed as inhibition of virus-induced cytopathogenicity after 4 days by colorimetric formazan-based MTS assay
Format: functional, organism-based
Conditions: 96 h

Row | Structure (SMILES) | EC50 [µM]
8 | Cc1nc(NCCCNc2ccnc3cc(Cl)ccc23)nc(-c2cccc([N+](=O)[O-])c2)c1C(=O)OC(C)C | > 0.16

Tested on: Human betaherpesvirus 5
Assay: Antiviral activity against Cytomegalovirus AD-169 infected in HEL cells assessed as inhibition of virus plaque formation after 4 days
Format: functional, organism-based
Conditions: Human betaherpesvirus 5, AD169, HEL, 96 h

Row | Structure (SMILES) | EC50 [µM]
9 | Cc1nc(NCCCNc2ccnc3cc(Cl)ccc23)nc(-c2cccc([N+](=O)[O-])c2)c1C(=O)OC(C)C | > 4

Tested on: Human betaherpesvirus 5
Assay: Antiviral activity against Human cytomegalovirus Davis infected in HEL cells assessed as inhibition of virus plaque formation after 4 days
Format: functional, organism-based
Conditions: Human betaherpesvirus 5, Davis, 96 h

Row | Structure (SMILES) | EC50 [µM]
10 | Cc1nc(NCCCNc2ccnc3cc(Cl)ccc23)nc(-c2cccc([N+](=O)[O-])c2)c1C(=O)OC(C)C | > 4

Tested on: HeLa
Assay: Cytotoxicity against human HeLa cells assessed as cell viability by colorimetric formazan-based MTS assay
Conditions: not given

Row | Structure (SMILES) | CC50 [µM]
11 | Cc1nc(NCCCNc2ccnc3cc(Cl)ccc23)nc(-c2cccc([N+](=O)[O-])c2)c1C(=O)OC(C)C | 1.04

Tested on: Human alphaherpesvirus 3
Assay: Antiviral activity against […] expressing thymidine kinase infected in HEL cells assessed as reduction of virus plaque formation after 4 days
Format: functional, cell-based
Conditions: Human alphaherpesvirus 3, strain Oka vaccine, 96 h

Row | Structure (SMILES) | EC50 [µM]
12 | Cc1nc(NCCCNc2ccnc3cc(Cl)ccc23)nc(-c2cccc([N+](=O)[O-])c2)c1C(=O)OC(C)C | 4

Tested on: Human alphaherpesvirus 3
Assay: Antiviral activity against thymidine kinase-deficient […] infected in HEL cells assessed as reduction of virus plaque formation after 4 days
Format: functional, organism-based
Conditions: Human alphaherpesvirus 3, 07-1, HEL, 96 h

Row | Structure (SMILES) | EC50 [µM]
13 | Cc1nc(NCCCNc2ccnc3cc(Cl)ccc23)nc(-c2cccc([N+](=O)[O-])c2)c1C(=O)OC(C)C | > 4

Tested on: not listed separately
Assay: Cytotoxicity against cat CRFK cells assessed as cell viability by colorimetric formazan-based MTS assay
Design: species or system Felis catus
Conditions: crfk

Row | Structure (SMILES) | CC50 [µM]
14 | Cc1nc(NCCCNc2ccnc3cc(Cl)ccc23)nc(-c2cccc([N+](=O)[O-])c2)c1C(=O)OC(C)C | 7.7

Tested on: Feline infectious peritonitis virus
Assay: Antiviral activity against FIPV infected in cat CRFK cells assessed as inhibition of virus-induced cytopathic effect after 4 days by colorimetric formazan-based MTS assay
Format: functional, cell-based
Conditions: Alphacoronavirus 1, CRFK, 96 h

Row | Structure (SMILES) | EC50 [µM]
15 | Cc1nc(NCCCNc2ccnc3cc(Cl)ccc23)nc(-c2cccc([N+](=O)[O-])c2)c1C(=O)OC(C)C | > 4

Tested on: Felid alphaherpesvirus 1
Assay: Antiviral activity against Feline herpesvirus infected in cat CRFK cells assessed as inhibition of virus-induced cytopathic effect after 4 days by colorimetric formazan-based MTS assay
Format: functional, organism-based
Conditions: Felid alphaherpesvirus 1, CRFK, 96 h

Row | Structure (SMILES) | EC50 [µM]
16 | Cc1nc(NCCCNc2ccnc3cc(Cl)ccc23)nc(-c2cccc([N+](=O)[O-])c2)c1C(=O)OC(C)C | > 4

Tested on: Human immunodeficiency virus 1
Assay: Antiviral activity against HIV1 infected in human CEM cells assessed as inhibition of virus-induced cytopathic effect after 4 days
Format: functional, organism-based
Conditions: Human immunodeficiency virus 1, CCRF-CEM, 96 h
Summary of the method: (§3)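 CEM T-lymphocytes (~3 × 10^5 cells/ml) were infected with HIV-1 IIIB or HIV-2 ROD at ~100 CCID50, then immediately plated with a range of compound concentrations. Giant cell formation was scored microscopically after 4 days at 37 °C. Cytostatic activity was tested in parallel in uninfected CEM cells.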

Row | Structure (SMILES) | EC50 [µM]
17 | Cc1nc(NCCCNc2ccnc3cc(Cl)ccc23)nc(-c2cccc([N+](=O)[O-])c2)c1C(=O)OC(C)C | > 2

Tested on: Human immunodeficiency virus 2
Assay: Antiviral activity against HIV2 infected in human CEM cells assessed as inhibition of virus-induced cytopathic effect after 4 days
Format: functional, organism-based
Conditions: Human immunodeficiency virus 2, CCRF-CEM, 96 h
Summary of the method: as §3

Row | Structure (SMILES) | EC50 [µM]
18 | Cc1nc(NCCCNc2ccnc3cc(Cl)ccc23)nc(-c2cccc([N+](=O)[O-])c2)c1C(=O)OC(C)C | > 10

Tested on: not listed separately
Assay: Inhibition of beta-hematin formation assessed as Ferriprotoporphyrin IX biomineralisation at 1 mg/ml after 24 hrs
Format: functional
Conditions: not given
Summary of the method: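 Hemin chloride (0.5 mg/ml in DMSO) mixed with 0.5 M sodium acetate buffer pH 4.4 and drug or solvent control, incubated 37 °C for 24 h. Pellet washed with DMSO to remove unreacted hemin, dissolved in 0.1 N NaOH, absorbance read at 405 nm; percent inhibition relative to control. Highest concentration tested 1 mg/ml.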

Row | Structure (SMILES) | inhibition [%]
19 | Cc1nc(NCCCNc2ccnc3cc(Cl)ccc23)nc(-c2cccc([N+](=O)[O-])c2)c1C(=O)OC(C)C | 79
